Measured values taken from PubChem BioAssay.
Active and inactive are the calls of the source.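 Rule for the calls: active = current rise at least 3 SD above the untreated control mean in each of two repeat wells; inactive = the rest.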

Each compound was assayed against Potassium voltage-gated channel subfamily KQT member 1 (Homo sapiens) (UniProt P51787) (assay: KCNQ1 activators by electrophysiology – IonWorks patch clamp, KCNQ1-CHO cells, orthogonal assay for KCNQ1 potentiator project, confirmation (AID 493184)). Conditions: automated patch clamp current, at 10 µM.
Sequence of Potassium voltage-gated channel subfamily KQT member 1 (Homo sapiens) (P51787 whole entry, looked up): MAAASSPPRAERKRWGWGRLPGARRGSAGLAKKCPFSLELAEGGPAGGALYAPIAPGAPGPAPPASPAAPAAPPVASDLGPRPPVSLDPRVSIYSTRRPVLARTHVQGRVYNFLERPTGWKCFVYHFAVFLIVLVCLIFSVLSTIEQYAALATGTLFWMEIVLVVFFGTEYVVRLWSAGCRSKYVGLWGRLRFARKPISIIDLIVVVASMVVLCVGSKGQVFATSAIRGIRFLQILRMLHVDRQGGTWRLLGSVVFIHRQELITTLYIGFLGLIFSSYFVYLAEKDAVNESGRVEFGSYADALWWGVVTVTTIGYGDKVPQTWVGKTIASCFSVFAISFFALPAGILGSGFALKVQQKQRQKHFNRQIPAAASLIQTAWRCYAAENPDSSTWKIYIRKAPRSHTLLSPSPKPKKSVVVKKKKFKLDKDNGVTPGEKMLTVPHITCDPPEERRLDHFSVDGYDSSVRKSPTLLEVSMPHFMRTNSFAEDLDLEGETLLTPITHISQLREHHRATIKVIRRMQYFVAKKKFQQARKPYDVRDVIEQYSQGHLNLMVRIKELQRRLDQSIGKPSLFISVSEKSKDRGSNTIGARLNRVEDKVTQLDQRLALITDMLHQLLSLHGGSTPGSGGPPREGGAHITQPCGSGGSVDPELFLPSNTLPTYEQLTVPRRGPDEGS
In short: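 assay system = KCNQ1-expressing CHO cells | medium = external bath solution at pH 7.4 | probe or stimulus = 2,000 ms depolarization, -90 to +40 mV | compound dosing = 10 µM final, single point | measured by = automated voltage clamp, amphotericin B perforated patch | measure = percent current increase versus pre-compound level | replication = duplicates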

outcome, inactive:
O=C(O)CSc1cc(NS(=O)(=O)c2ccc(Br)cc2)c2ccccc2c1O, Oc1c(N=NC(=S)Nc2ccccc2F)c2ccccc2n1Cc1ccccc1, CC1(C)Cc2c(sc(/N=C/N3CCCCCC3)c2C#N)C(C)(C)N1, Cc1ccccc1NC(=S)NC(=O)c1cc(-c2ccccc2)nc2ccccc12, Cc1ccc(O)c(C(=O)CC(=O)c2ccc(Cl)cc2)c1, Cc1cccc(NC(=S)NNC(=O)c2csc3c2CCC(C)C3)c1 (stereo not given), COc1ccc(C)cc1NC(=O)C1C2C=CC(C2)C1C(=O)O (stereo not given), CCOc1ccc(/C=C2/SC(=O)NC2=S)cc1, O=C(c1ccc(Cl)cc1)c1c[nH]c(C(=O)C(Cl)(Cl)Cl)c1, CCOC(=O)Cc1csc(NC(=O)CSc2nnnn2-c2ccc(C)cc2C)n1, CN(C)CCCNc1nc2sc3c(c2c(=O)n1CCc1ccccc1)CCCCC3, CCOc1ccc2c(c1)C(NC(C)=O)C(=O)N2CCN1CCOCC1 (stereo not given), S=c1nc(-c2ccc(Br)cc2)[nH]c2ccccc12, CCOC(=O)C1(CC2CCCCO2)CCN(Cc2cc3ccccc3[nH]2)CC1 (stereo not given), O=C(COc1ccccc1[N+](=O)[O-])Nc1cccnc1, CCc1ccc2c(c1)c(N=NC1=NC(=O)CS1)c(O)n2C, S=c1nc(C2CCCCC2)[nH]c2ccccc12, CCSC(=S)c1c(C)[nH]n(-c2ccccc2)c1=O, CC(C)c1nc(Cl)c(C#N)c2c1CCC2, COCCOC(=O)N/C=C\c1nc2ccccc2c(=O)[nH]1
